STAT3 act-1: increases IL-6 driven STAT3 reporter signal. activation (% of control), % at 5.6 µM. actives 0.91% (n = 190,000). AID 871. U3A cells, IL-6 STAT3-luciferase reporter, luminescence; 100% = signal with IL-6 EC80 alone;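 active = activation above the screen-wide mean of compound activation plus 3 SD, cut at about 130% in these data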
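System – human U3A cells carrying STAT3-luciferase construct · Probe or stimulus – Interleukin-6, 33 ng/mL · Schedule – compound 1 h, then IL-6 6 h at 37 °C · Signal – luminescence from STAT3-driven luciferase reporter · Evaluation – percent of IL-6-only median luminescence · Benchmarks – IL-6-only high control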
STAT1 blocker: inhibitors of IFN-gamma induced STAT1 signaling; NIH 3T3 STAT1-luciferase reporter, luminescence; inhibition, % at 5.5 µM; actives 0.35% (n = 200,000); AID 920;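 active = inhibition above a set limit, the mean inhibition across all tested compounds plus 3 SD, cut at about 34% in these data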
STAT3 blocker: inhibitors of IL-6 induced STAT3 signaling; inhibition, % at 5.5 µM; U3A cells, IL-6 STAT3-luciferase reporter, luminescence; host cell line lacks STAT1; actives 0.89% (n = 190,000);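 active = inhibition above the mean inhibition across all screened compounds plus 3 SD, cut at about 44% in these data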
MT stabilize HCS: microtubule stabilization, imaging screen | HeLa tubulin immunostaining HCS, 24 h; share of cells brighter than vehicle mean+2SD | % tubulin-high responders, % at 10 µM | actives 0.83% (n = 200,000) | AID 2205;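 active = plate Z-score above 3 for both tubulin-high and condensed-nucleus cell shares, with cell loss under 80%, at 10 µM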;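 note: anti alpha tubulin signal scored within the nucleus-defined area of each cell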
b-catenin transl: modulators of beta-catenin nuclear translocation. HeLa beta-catenin nuclear translocation, immunofluorescence imaging. nuclear translocation activity, % at 5 µM. actives 0.3% (n = 190,000). AID 1665;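 active = nuclear translocation activity above 50% at 5 µM, with a well cell count of 50 or more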;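 note: per-cell ratio of nuclear to cytoplasmic median beta-catenin stain intensity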
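assay system = human HeLa cells, endogenous beta-catenin | times = compound treatment 24 h, 37°C, 5% CO2 | detection = Anti-beta-catenin immunofluorescence on PFA-fixed, Triton-permeabilized cells, DAPI nuclei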
STAT3 act-2: STAT3 activation, confirmation assay; U3A STAT3-luciferase reporter, IL-6 potentiation, luminescence; U3A cells lack STAT1; 100 means same as IL-6 alone; AID 1267; shares compounds with STAT3 act-1; potentiation (% of control), % at 5.7 µM; actives 64% (n = 1,200);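 active = percent activation of the STAT3 luciferase reporter above a set limit taken from the earlier primary screen, cut at about 130% in these data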
NFkB act 2: counter-screen for STAT3 activators: NF-kappaB activation. shares compounds with STAT3 act-1. human cells, NF-kappaB reporter activation. activation (% of control), % at 5.7 µM. actives 11% (n = 1,200). AID 1309; in the data active = activation above about 120%;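 note: reporter induced by TNF-alpha stimulation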
STAT1 act: counter-screen for STAT3 activators: STAT1 activation; activation (% of control), % at 5.7 µM; shares compounds with STAT3 act-1; NIH 3T3 STAT1-luciferase reporter, IFN-gamma, luminescence; actives 13% (n = 1,200);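 active = activation above the solvent-only control well mean plus 3 SD, set per screening run, cut at about 120% in these data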
Hits are given with their value; 0 = inactive; - = no result given. An excerpt weighted towards active compounds, which were near 2.4% of everything screened.

SMILES | STAT3 act-1 | STAT1 blocker | STAT3 blocker | MT stabilize HCS | b-catenin transl | STAT3 act-2 | NFkB act 2 | STAT1 act
Cc1cc(C(=O)Nc2ccccc2)oc(=O)c1 | - | - | - | - | 0 | - | - | -
COc1ccc(C2C(C(=O)c3cccs3)=C(O)C(=O)N2c2nncs2)cc1 (stereo unspecified) | 150 | 0 | 0 | 0 | 0 | 0 | 0 | 0
C=C(C)CSc1nc2ncccc2[nH]1 | 0 | 0 | 0 | 0 | 0 | - | - | -
CCn1c(C(C)NC(=O)c2cccs2)n[nH]c1=S (stereo unspecified) | 0 | 0 | 0 | 0 | 0 | - | - | -
CC(C)CN1CN(Cc2ccccc2)CNC1=S | 0 | 0 | 0 | 0 | 0 | - | - | -
COc1ccc(CNC(=O)C(=O)NCCCn2ccnc2)cc1 | 0 | 0 | 0 | 0 | 0 | - | - | -
Fc1cccc2sc(Nc3nc4c(F)cccc4s3)nc12 | 156 | 0 | 0 | 0 | 0 | 182 | 122 | 0
COc1ccccc1NC(=O)C1=C(C)NC(=O)NC1c1ccccc1[N+](=O)[O-] (stereo unspecified) | 143.6 | 0 | 0 | 0 | 0 | 138.1 | 0 | 0
Cn1c(SCc2cccnc2)nc2c(c1=O)SCC2 | 0 | 0 | 0 | 0 | 0 | - | - | -
COc1cccc(NC(=S)N(CCN(C)C)C(C)c2ccncc2)c1 (stereo unspecified) | - | - | - | - | 0 | - | - | -
COCCn1c(C)cc(C(=O)CSc2n[nH]c(N)n2)c1C | 0 | 0 | 0 | 0 | 0 | - | - | -
O=C(CSc1nc(C2CC2)nc2ccccc12)N1c2ccccc2Sc2ccc(C(F)(F)F)cc21 | 144.6 | 0 | 0 | 0 | 0 | 0 | 0 | 0
O=C(NN=C1CCCCCCC1)c1ccc2ccccc2n1 | 153.8 | 0 | 0 | 0 | 0 | 139.8 | 0 | 0
Cc1cccc(C2c3[nH]c4ccccc4c3CCN2C(=O)c2nn(C)c(=O)c3ccccc23)n1 (stereo unspecified) | 137.3 | 0 | 0 | 0 | 0 | 0 | 0 | 0
CCC(C)(C)C1CCc2c(sc(NC(=O)c3cccs3)c2C(N)=O)C1 (stereo unspecified) | 0 | 0 | 0 | 0 | 0 | - | - | -
Cc1nc2c(oc3ccccc32)c(=O)o1 | 174 | 0 | 0 | 0 | 0 | 159 | 0 | 0
Cc1cc(C)n(-c2nc3ccccc3c(=O)n2OCc2ccc(Cl)cc2)n1 | 145 | 0 | 0 | 0 | 0 | 0 | 0 | 0
O=c1oc2ccccc2c(Nc2cc3ccccc3cc2O)c1[N+](=O)[O-] | 140.7 | 0 | 0 | 17.5 | 0 | 170.7 | 0 | 0
O=c1cc(-c2ccccc2)[nH]n1-c1nc2ccccc2[nH]1 | 155 | 0 | 0 | 0 | 0 | 141 | 157 | 141
COc1ccc(Oc2nc(C)cc(C)c2C#N)cc1 | 0 | 0 | 0 | 0 | 0 | - | - | -
COC(=O)c1ccc(COC(=O)c2ccc(CO)cc2)o1 | 0 | 0 | 0 | 0 | 0 | - | - | -
Cc1cc(NC(=O)CN2CC(C)OC(C)C2)n(-c2nc3ccccc3s2)n1 (stereo unspecified) | 149.7 | 0 | 0 | 0 | 0 | 133.4 | 0 | 0
NS(=O)(=O)c1ccc(NC(=S)NCc2ccco2)cc1 | 136 | 0 | 0 | 0 | 0 | 0 | 0 | 0
Cc1c(C(=O)Nc2ccccn2)oc2ccccc12 | 154 | 0 | 0 | 0 | 0 | 218 | 142 | 173
Cc1cccc(NC(=O)NC(C)C(c2ccccc2)N2CCN(C)CC2)c1 (stereo unspecified) | 0 | 0 | 0 | 0 | 0 | - | - | -
SMILES | STAT3 act-1 | STAT1 blocker | STAT3 blocker | MT stabilize HCS | b-catenin transl | STAT3 act-2 | NFkB act 2 | STAT1 act
Cc1[nH]c2ccccc2c1C1(O)C(=O)N(Cc2ccc3c(c2)OCO3)c2ccccc21 (stereo unspecified) | 137.0 | 0 | 0 | 0 | 0 | 134.1 | 0 | 0
CC(C)Cn1c(N)c(C(=O)CSc2nc3ccccc3n2C)c(=O)n(C)c1=O | 0 | 0 | 0 | 0 | 0 | - | - | -
Cc1ccc(S(=O)(=O)c2c(C)nn(C(C)(C)C)c2OC(=O)c2cccs2)cc1 | 137 | 0 | 0 | 0 | 0 | 0 | 0 | 0
COC(=O)c1n[nH]c2ccccc12 | 160 | 0 | 0 | 0 | 0 | 154 | 0 | 0
Cc1[nH]c2ccccc2c1C1(O)C(=O)N(C(C)C)c2ccccc21 (stereo unspecified) | 137.1 | 0 | 0 | 0 | 0 | 0 | 0 | 0
Cc1nn(C)cc1S(=O)(=O)NC1CCCC1 | 0 | 0 | 0 | 0 | 0 | - | - | -
CCN(CC)c1cc(C)c(C#N)c2nc3ccccc3n12 | - | - | - | - | 0 | - | - | -
CCOc1ccc(C(=O)C[n+]2ccccc2C)cc1 | 0 | 0 | 0 | 0 | 0 | - | - | -
NNc1ncnc2sc3c(c12)CCC3 | 139.1 | 0 | 0 | 0 | 0 | 137.1 | 0 | 0
CSCCC(NC(=O)COc1cccc2ccccc12)C(=O)O (stereo unspecified) | - | - | - | - | 0 | - | - | -
Cc1ccc2[nH]c(-c3cccc(F)c3)cc(=O)c2c1 | 142.4 | 0 | 0 | 26.7 | - | 0 | 142.8 | 0
C(=N\Nc1ncnc2sc3c(c12)CCC3)/c1cccs1 | 152.0 | 0 | 0 | 0 | 0 | 141.9 | 0 | 0
COc1cccc(-c2cc(=O)c3cc(NC(=O)c4ccc(N(C)C)cc4)ccc3[nH]2)c1 | 138.9 | 0 | 0 | 0 | 87.8 | 0 | 160.9 | 0
COc1ccc2[nH]c(-c3cccc(F)c3)cc(=O)c2c1 | 148.1 | 0 | 0 | 0 | - | 0 | 130.1 | 125.5
O=Cc1cc2ccccc2nc1SCc1ccc(Cl)cc1 | 161 | 0 | 0 | 28 | 0 | 0 | 0 | 0
O=C(Nc1ccccc1)N1CCn2c1nc1ccccc12 | 161 | 0 | 0 | 0 | 0 | 139 | 0 | 0
CC1CCN(c2ncnc3ccccc23)CC1 | 0 | 0 | 0 | 0 | 0 | - | - | -
CCOC(=O)C1=NN(c2ccc(C)cc2)CC1C(=O)OC (stereo unspecified) | 0 | 0 | 0 | 0 | 0 | - | - | -
COc1ccc(NC(=S)Nc2ccc(S(N)(=O)=O)cc2)c(OC)c1 | 136 | 0 | 0 | 0 | 0 | 0 | 0 | 0
Cc1ccc(N2C(=O)c3cccc4c(N5CCN(C)CC5)ccc(c34)C2=O)c2cccnc12 | 0 | 0 | 0 | 0 | 0 | - | - | -
COc1nc(-c2ccccc2)cc(C(F)(F)F)n1 | 0 | 0 | 0 | 0 | 0 | - | - | -
COc1ccc(NC(=O)c2sc(SC)nc2N)cc1 | 136.2 | 0 | 0 | 0 | 0 | 162.2 | 126.8 | 150.1

Bioassay records as filed in PubChem.
